Data on twelve molecules can be found in ChEMBL document CHEMBL5126676, “Identification of Inhibitors of the Schistosoma mansoni VKR2 Kinase Domain” (ACS Med Chem Lett, 2022).

Molecules are shown by their SMILES. Active and inactive are the calls of the source. No cut-off for these calls is given here.

Assay [1] relates to Schistosoma mansoni. Nature of the assay: Antischistosomal activity against adult Schistosoma mansoni assessed as worm degeneration at 10 uM measured after 24 hrs by inverted microscopy. The class given is functional, organism-based. In outline:
(§1)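 Adult S. mansoni worms exposed ex vivo to 10 μM compound. Observed at 2, 5 and 24 h and scored with an observation-based severity system. Descriptors recorded: degenerating, uncoordinated, slow, on sides (no adherence to the well floor by oral or ventral sucker), and tegument blebs. Three to five biological singleton assays.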

The subject of assay [2] is Schistosoma mansoni. The experiment in a line: Antischistosomal activity against adult Schistosoma mansoni assessed as reduction in worm motility at 10 uM measured after 2 hrs by inverted microscopy. The assay is classed as functional, organism-based. In outline:
as §1

Assay [3] deals with Schistosoma mansoni. Nature of the assay: Antischistosomal activity against adult Schistosoma mansoni assessed as loss of worm ability to adhere to well floor at 10 uM measured after 2 hrs by inverted microscopy. The assay is classed as functional, organism-based. In outline:
as §1

Assay [4] concerns Schistosoma mansoni. The experiment in a line: Antischistosomal activity against adult Schistosoma mansoni assessed as damage to the tegument by measuring bubbling at 10 uM measured after 24 hrs by inverted microscopy. The assay is classed as functional, organism-based. In outline: as §1
Assay [5] concerns the target T1, Venus kinase receptor 2 (Schistosoma mansoni, UniProt D5JEH1). The experiment in a line: Binding affinity to Schistosoma mansoni N-terminal His6-tagged full-length VKR2 kinase domain expressed in baculovirus infected Sf9 insect cells in presence of ATPgammaS by SPR analysis.
The subject of assay [6] is Schistosoma mansoni. The experiment in a line: Antischistosomal activity against adult Schistosoma mansoni assessed as damage to the tegument by measuring blebbing at 10 uM measured after 24 hrs by inverted microscopy. The assay is classed as functional, organism-based. Put shortly: as §1
For assay [7], the system named is Schistosoma mansoni. Nature of the assay: Antischistosomal activity against adult Schistosoma mansoni assessed as reduction in worm motility at 10 uM by worm assay. The assay is classed as functional, organism-based. As to conditions: time 2-24 hrs, TDE = time-dependent effect. Put shortly:
(§2)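 Ex vivo adult S. mansoni were incubated with 10 μM compound. Average worm motility per well was recorded by WormAssay over time at 2, 5 and 24 h. Three to five biological assays. Significance was tested by two-tailed Student's t-test.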

Assay [8] concerns the target T1, Venus kinase receptor 2. Nature of the assay: Inhibition of Schistosoma mansoni N-terminal His6-tagged full-length VKR2 kinase domain expressed in baculovirus infected Sf9 insect cells assessed as reduction in autophosphorylation measured after 30 mins in presence of ATP by ADP-glo kinase assay. In outline: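 Autophosphorylation of the SmVKR2 kinase domain, used as the read-out because no substrate is known, with 10 μM ATP. Concentration–response curves were run in triplicate, and IC50 was fitted from them; the paper plots mean ± SD.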

In assay [9] the test system is Schistosoma mansoni. Nature of the assay: Antischistosomal activity against adult Schistosoma mansoni assessed as reduction in worm motility at 10 uM measured after 2 to 24 hrs by worm assay. The assay is classed as functional, organism-based. As to conditions: time 2-24 hrs. Put shortly: as §2
Assay [10] has as its system Schistosoma mansoni. Nature of the assay: Antischistosomal activity against adult Schistosoma mansoni assessed as reduction in worm movement at 10 uM measured after 2 to 24 hrs by inverted microscopy. The class given is functional, organism-based. The note with it: time 2-24 hrs. In outline: as §1

T1 sequence (D5JEH1 whole entry, the tested form may be a part): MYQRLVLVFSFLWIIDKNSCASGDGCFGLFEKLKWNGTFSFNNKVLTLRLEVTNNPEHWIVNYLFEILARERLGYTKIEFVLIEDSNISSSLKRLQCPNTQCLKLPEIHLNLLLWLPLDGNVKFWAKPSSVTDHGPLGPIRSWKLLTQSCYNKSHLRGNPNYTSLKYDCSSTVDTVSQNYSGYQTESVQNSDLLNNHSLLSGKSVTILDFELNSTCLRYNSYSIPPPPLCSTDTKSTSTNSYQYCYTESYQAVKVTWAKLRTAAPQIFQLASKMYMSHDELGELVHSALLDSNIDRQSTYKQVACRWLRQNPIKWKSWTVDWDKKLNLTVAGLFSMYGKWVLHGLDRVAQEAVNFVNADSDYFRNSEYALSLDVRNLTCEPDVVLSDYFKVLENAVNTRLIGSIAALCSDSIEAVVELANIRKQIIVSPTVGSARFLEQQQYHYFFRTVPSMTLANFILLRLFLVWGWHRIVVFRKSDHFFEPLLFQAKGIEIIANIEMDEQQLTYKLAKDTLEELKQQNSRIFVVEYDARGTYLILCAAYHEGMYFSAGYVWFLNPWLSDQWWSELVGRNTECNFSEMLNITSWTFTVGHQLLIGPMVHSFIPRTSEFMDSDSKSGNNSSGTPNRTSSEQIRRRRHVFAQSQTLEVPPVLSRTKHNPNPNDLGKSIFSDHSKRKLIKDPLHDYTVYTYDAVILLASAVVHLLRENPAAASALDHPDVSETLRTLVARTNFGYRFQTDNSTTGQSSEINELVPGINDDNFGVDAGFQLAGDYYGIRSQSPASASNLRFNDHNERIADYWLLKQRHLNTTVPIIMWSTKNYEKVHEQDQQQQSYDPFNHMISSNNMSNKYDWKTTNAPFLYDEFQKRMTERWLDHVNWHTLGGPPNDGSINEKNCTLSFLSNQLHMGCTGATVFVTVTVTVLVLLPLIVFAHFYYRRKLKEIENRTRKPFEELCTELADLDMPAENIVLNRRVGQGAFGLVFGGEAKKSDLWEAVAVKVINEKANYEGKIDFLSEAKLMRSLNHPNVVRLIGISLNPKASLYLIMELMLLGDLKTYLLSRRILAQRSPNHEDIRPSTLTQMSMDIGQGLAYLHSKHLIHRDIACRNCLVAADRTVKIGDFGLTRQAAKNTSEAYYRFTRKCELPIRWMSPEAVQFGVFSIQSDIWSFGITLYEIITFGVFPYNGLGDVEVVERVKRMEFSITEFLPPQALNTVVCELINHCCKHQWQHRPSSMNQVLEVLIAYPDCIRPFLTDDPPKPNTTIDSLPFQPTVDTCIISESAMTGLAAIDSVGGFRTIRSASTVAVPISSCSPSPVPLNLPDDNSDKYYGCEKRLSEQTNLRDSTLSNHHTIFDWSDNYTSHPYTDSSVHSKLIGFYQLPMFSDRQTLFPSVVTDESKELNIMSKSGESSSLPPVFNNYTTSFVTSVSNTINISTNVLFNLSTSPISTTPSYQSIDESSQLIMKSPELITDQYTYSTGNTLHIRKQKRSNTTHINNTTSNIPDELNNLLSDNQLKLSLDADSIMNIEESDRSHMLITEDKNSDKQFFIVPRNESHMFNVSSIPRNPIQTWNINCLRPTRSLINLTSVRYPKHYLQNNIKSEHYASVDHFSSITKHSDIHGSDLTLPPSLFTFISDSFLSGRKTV

On to `CC(C)Oc1ccc2c(-c3ccnc(Nc4ccc(N5CCN(C)CC5)cc4)n3)cnn2n1`, for which the outcome in the assay on Schistosoma mansoni [1], in the assay with Schistosoma mansoni [2], in the assay on Schistosoma mansoni [3], in the assay with Schistosoma mansoni [4] and with Schistosoma mansoni [6] was Active. The Kd on Venus kinase receptor 2 [5] was found to be 3.4 µM. Besides, the Activity entry with Schistosoma mansoni [7] is “Tde”. Further, the half-inhibitory concentration (IC50) at Venus kinase receptor 2 [8] stood at 20.1 µM.

For `Cc1cccc(Nc2nc(NCCN)ncc2C(N)=O)c1`, the Kd on Venus kinase receptor 2 [5] worked out at 4.5 µM.

Regarding `NCCNS(=O)(=O)c1ccc(-c2ccnc3[nH]ccc23)cc1`, the Kd on Venus kinase receptor 2 [5] worked out at 2.53 µM.

Take `Nc1nc(N)c2nc(-c3ccccc3)[nH]c2n1`: the Kd at Venus kinase receptor 2 [5] was 82 µM.

As to `Nc1n[nH]c2cnc(-c3ccccc3)cc12`, the Kd at Venus kinase receptor 2 [5] stood at 47 µM.

`O=C(Nc1n[nH]c2cnc(-c3ccc(O)cc3)cc12)C1CC1`: the Kd on Venus kinase receptor 2 [5] came to 170 µM. Moreover, the result with Schistosoma mansoni [9] and in the assay with Schistosoma mansoni [10] was Active.

In the case of `CN(C)CCNS(=O)(=O)c1ccc(-c2ccnc3[nH]ccc23)cc1`, at Venus kinase receptor 2 [5], the Kd stood at 8.2 µM.

As to `CNC(=O)c1ccccc1Nc1nc(Nc2cccc(CS(C)(=O)=O)c2)ncc1C`, the Kd at Venus kinase receptor 2 [5] is 0.44 µM. Besides, the IC50 at Venus kinase receptor 2 [8] was 6.47 µM.

As for `Cc1n[nH]c2cc(Nc3ccnc(Nc4cccc(CN5CCOCC5)c4)n3)ccc12`, the Kd at Venus kinase receptor 2 [5] turned out to be 39 µM.

Take `Cc1cccc(Nc2nc(N[C@H]3CCCC[C@H]3N)ncc2C(N)=O)c1`: the Kd at Venus kinase receptor 2 [5] is 1.96 µM. The outcome with Schistosoma mansoni [9] and with Schistosoma mansoni [10] was Active. In addition, the IC50 at Venus kinase receptor 2 [8] amounted to 5.69 µM.

In the case of `NC(=O)Nc1sc(-c2ccc(F)cc2)cc1C(N)=O`, the Kd on Venus kinase receptor 2 [5] turned out to be 16 µM.

For the molecule `CS(=O)(=O)Nc1ccc(-c2ccnc3[nH]ccc23)cc1`, the Kd at Venus kinase receptor 2 [5] came to 7.8 µM.
